Results from ChEMBL document CHEMBL1138555, “N-acylated and N,N'-diacylated imidazolidine-2-thione derivatives and N,N'-diacylated tetrahydropyrimidine-2(1H)-thione analogues: synthesis and antiproliferative activity” (Eur J Med Chem, 2009).

How the values were obtained:
[1] = test system: SK-OV-3; assay: Growth inhibition of human SKOV3 cells after 48 hrs by sulforhodamine B assay; format: functional; settings: SK-OV-3, 48 h
Procedure, shortened: (§1)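 NCI screen panel. Five 10-fold concentrations from 10^-4 to 10^-8 M. Exposure for the last 48 h of a 72 h incubation. Growth estimated by sulforhodamine B protein assay. GI50 is the concentration giving 50% growth inhibition. Where that level was not reached or was exceeded, the value is given as above or below the highest or lowest concentration tested.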

[2] = test system: EKVX; assay: Growth inhibition of human EKVX cells after 48 hrs by sulforhodamine B assay; format: functional; procedure, shortened: as §1
[3] = test system: OVCAR-8; assay: Growth inhibition of human OVCAR8 cells after 48 hrs by sulforhodamine B assay; format: functional; settings: OVCAR-8, 48 h; procedure, shortened: as §1
[4] = test system: OVCAR-3; assay: Growth inhibition of human OVCAR-3 cells after 48 hrs by sulforhodamine B assay; format: functional; settings: OVCAR-3, 48 h; procedure, shortened: as §1
[5] = test system: U-251; assay: Growth inhibition of human U251 cells after 48 hrs by sulforhodamine B assay; format: functional; settings: U-251, 48 h
Procedure, shortened: (§2)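 NCI in vitro panel screen. Compounds tested at five 10-fold dilutions, 10^-4 to 10^-8 M. Cells in 96-well plates were exposed for the last 48 h of a 72 h incubation. Viability/growth was read by sulforhodamine B protein assay. GI50 is the concentration giving 50% growth inhibition. Values beyond the tested range are reported as greater or less than the maximum or minimum concentration.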

[6] = test system: HOP-92; assay: Growth inhibition of human HOP92 cells after 48 hrs by sulforhodamine B assay; format: functional; settings: HOP-92, 48 h; procedure, shortened: as §1
[7] = test system: UACC-257; assay: Growth inhibition of human UACC257 cells after 48 hrs by sulforhodamine B assay; format: functional; settings: UACC-257, 48 h; procedure, shortened: as §2
[8] = test system: CAKI-1; assay: Growth inhibition of human Caki1 cells after 48 hrs by sulforhodamine B assay; format: functional; settings: CAKI-1, 48 h; procedure, shortened: as §1
[9] = test system: BT-549; assay: Growth inhibition of human BT549 cells after 48 hrs by sulforhodamine B assay; format: functional; settings: BT-549, 48 h; procedure, shortened: as §1
[10] = test system: SF-295; assay: Growth inhibition of human SF295 cells after 48 hrs by sulforhodamine B assay; format: functional; settings: SF-295, 48 h; procedure, shortened: as §1
[11] = test system: A549; assay: Growth inhibition of human A549 cells after 48 hrs by sulforhodamine B assay; format: functional; settings: A549, 48 h; procedure, shortened: as §1
[12] = test system: HOP-62; assay: Growth inhibition of human HOP62 cells after 48 hrs by sulforhodamine B assay; format: functional; settings: HOP-62, 48 h; procedure, shortened: as §1
[13] = test system: MDA-MB-435; assay: Growth inhibition of human MDA-MB-435 cells after 48 hrs by sulforhodamine B assay; format: functional; settings: MDA-MB-435, 48 h; procedure, shortened: as §1
[14] = test system: KM12; assay: Growth inhibition of human KM12 cells after 48 hrs by sulforhodamine B assay; format: functional; settings: KM12, 48 h; procedure, shortened: as §1
[15] = test system: MT4; assay: Antiproliferative activity against human MT4 cells assessed as reduction of growth by MTT assay; format: functional, cell-based
Procedure, shortened: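 MT-4 lymphoblastoid T cells (ATCC) in RPMI 1640 with 10% FCS, penicillin/streptomycin, checked for mycoplasma. 1 × 10⁴ mock-infected cells per well with serial dilutions from a 100 mM DMSO stock. Incubated 4 days at 37 °C, viable cells counted by MTT. IC50 versus untreated controls by linear regression. Mean of three separate experiments.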

[16] = test system: TK-10; assay: Growth inhibition of human TK10 cells after 48 hrs by sulforhodamine B assay; format: functional; settings: TK-10, 48 h; procedure, shortened: as §2
[17] = test system: 786-0; assay: Growth inhibition of human 786-0 cells after 48 hrs by sulforhodamine B assay; format: functional; settings: 786-0, 48 h; procedure, shortened: as §1
[18] = test system: M14; assay: Growth inhibition of human M14 cells after 48 hrs by sulforhodamine B assay; format: functional; settings: M14, 48 h; procedure, shortened: as §1
[19] = test system: RXF 393; assay: Growth inhibition of human RXF393 cells after 48 hrs by sulforhodamine B assay; format: functional; settings: RXF 393, 48 h; procedure, shortened: as §1
[20] = test system: HCT-15; assay: Growth inhibition of human HCT15 cells after 48 hrs by sulforhodamine B assay; format: functional; settings: HCT-15, 48 h; procedure, shortened: as §1
[21] = test system: NCI-H460; assay: Growth inhibition of human NCI-H460 cells after 48 hrs by sulforhodamine B assay; format: functional; settings: NCI-H460, 48 h; procedure, shortened: as §1
[22] = test system: SR; assay: Growth inhibition of human SR cells after 48 hrs by sulforhodamine B assay; format: functional; procedure, shortened: as §2
[23] = test system: SK-MEL-2; assay: Growth inhibition of human SK-MEL-2 cells after 48 hrs by sulforhodamine B assay; format: functional; settings: SK-MEL-2, 48 h; procedure, shortened: as §1
[24] = test system: PC-3; assay: Growth inhibition of human PC3 cells after 48 hrs by sulforhodamine B assay; format: functional; settings: PC-3, 48 h; procedure, shortened: as §1
[25] = test system: IGROV-1; assay: Growth inhibition of human IGROV1 cells after 48 hrs by sulforhodamine B assay; format: functional; settings: IGROV-1, 48 h; procedure, shortened: as §1
[26] = test system: LOX IMVI; assay: Growth inhibition of human LOXIMVI cells after 48 hrs by sulforhodamine B assay; format: functional; procedure, shortened: as §1
[27] = test system: SNB-19; assay: Growth inhibition of human SNB19 cells after 48 hrs by sulforhodamine B assay; format: functional; settings: SNB-19, 48 h; procedure, shortened: as §2
[28] = test system: MDA-MB-231; assay: Growth inhibition of human MDA-MB-231 cells after 48 hrs by sulforhodamine B assay; format: functional; settings: MDA-MB-231, 48 h; procedure, shortened: as §1
[29] = Growth inhibition of human […] cells after 48 hrs by sulforhodamine B assay; format: functional; procedure, shortened: as §1
[30] = test system: NCI-H23; assay: Growth inhibition of human NCI-H23 cells after 48 hrs by sulforhodamine B assay; format: functional; settings: NCI-H23, 48 h; procedure, shortened: as §1
[31] = test system: DU-145; assay: Growth inhibition of human DU145 cells after 48 hrs by sulforhodamine B assay; format: functional; settings: DU-145, 48 h; procedure, shortened: as §1
[32] = test system: HL-60(TB); assay: Growth inhibition of human HL-60(TB) cells after 48 hrs by sulforhodamine B assay; format: functional; settings: HL-60, 48 h
Procedure, shortened: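 NCI 60-cell-line screen protocol: cells exposed to compound at five 10-fold dilutions from 10^-4 to 10^-8 M for the last 48 h of a 72 h incubation. Sulforhodamine B protein assay estimated viability/growth. GI50 (50% growth inhibition) derived; where not reached or exceeded, reported as greater or less than the highest or lowest concentration tested.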

[33] = test system: K562; assay: Growth inhibition of human K562 cells after 48 hrs by sulforhodamine B assay; format: functional; settings: K562, 48 h; procedure, shortened: as §1
[34] = test system: NCI/ADR-RES; assay: Growth inhibition of human NCI/ADR-RES cells after 48 hrs by sulforhodamine B assay; format: functional; procedure, shortened: as §1
[35] = test system: MOLT-4; assay: Growth inhibition of human MOLT4 cells after 48 hrs by sulforhodamine B assay; format: functional; settings: MOLT-4, 48 h; procedure, shortened: as §1
[36] = test system: SK-MEL-5; assay: Growth inhibition of human SK-MEL-5 cells after 48 hrs by sulforhodamine B assay; format: functional; settings: SK-MEL-5, 48 h; procedure, shortened: as §1
[37] = test system: UACC-62; assay: Growth inhibition of human UACC62 cells after 48 hrs by sulforhodamine B assay; format: functional; settings: UACC-62, 48 h; procedure, shortened: as §2
[38] = test system: OVCAR-4; assay: Growth inhibition of human OVCAR4 cells after 48 hrs by sulforhodamine B assay; format: functional; settings: OVCAR-4, 48 h; procedure, shortened: as §1
[39] = test system: COLO 205; assay: Growth inhibition of human COLO205 cells after 48 hrs by sulforhodamine B assay; format: functional; settings: COLO 205, 48 h; procedure, shortened: as §1
[40] = test system: UO-31; assay: Growth inhibition of human UO31 cells after 48 hrs by sulforhodamine B assay; format: functional; settings: UO-31, 48 h; procedure, shortened: as §2
[41] = test system: SK-MEL-28; assay: Growth inhibition of human SK-MEL-28 cells after 48 hrs by sulforhodamine B assay; format: functional; settings: SK-MEL-28, 48 h; procedure, shortened: as §1
[42] = test system: Malme-3M; assay: Growth inhibition of human MALME-3M cells after 48 hrs by sulforhodamine B assay; format: functional; procedure, shortened: as §1
[43] = test system: SN12C; assay: Growth inhibition of human SN12C cells after 48 hrs by sulforhodamine B assay; format: functional; procedure, shortened: as §2
[44] = test system: HCT-116; assay: Growth inhibition of human HCT116 cells after 48 hrs by sulforhodamine B assay; format: functional; settings: HCT-116, 48 h; procedure, shortened: as §1
[45] = test system: ACHN; assay: Growth inhibition of human ACHN cells after 48 hrs by sulforhodamine B assay; format: functional; procedure, shortened: as §1
[46] = test system: SW-620; assay: Growth inhibition of human SW620 cells after 48 hrs by sulforhodamine B assay; format: functional; settings: SW-620, 48 h; procedure, shortened: as §2
[47] = test system: NCI-H322M; assay: Growth inhibition of human NCI-H322M cells after 48 hrs by sulforhodamine B assay; format: functional; procedure, shortened: as §1
[48] = test system: SNB-75; assay: Growth inhibition of human SNB75 cells after 48 hrs by sulforhodamine B assay; format: functional; settings: SNB-75, 48 h; procedure, shortened: as §2
[49] = test system: HT-29; assay: Growth inhibition of human HT-29 cells after 48 hrs by sulforhodamine B assay; format: functional; settings: HT-29, 48 h; procedure, shortened: as §1

O=C(C(=CN1CCN(C(=O)c2ccco2)C1=S)C(=O)c1ccccc1)c1ccccc1
GI50 [1]: 41.8 µM
GI50 [2]: 8.1 µM
GI50 [3]: 16.2 µM
GI50 [4]: 7.3 µM
GI50 [5]: 2.7 µM
GI50 [6]: 27 µM
GI50 [7]: 11.7 µM
GI50 [8]: 7 µM
GI50 [9]: 10 µM
GI50 [10]: 11.1 µM
GI50 [11]: 11.3 µM
GI50 [12]: 15.9 µM
GI50 [13]: 7.2 µM
GI50 [14]: 2.3 µM
IC50 [15]: 7 µM
GI50 [16]: 6.9 µM
GI50 [17]: 8.2 µM
GI50 [18]: 7 µM
GI50 [19]: 5.8 µM
GI50 [20]: 2.6 µM
GI50 [21]: 2.4 µM
GI50 [22]: 1.3 µM
GI50 [23]: 12.1 µM
GI50 [24]: 23.6 µM
GI50 [25]: 5.6 µM
GI50 [26]: 1.2 µM
GI50 [27]: 29.2 µM
GI50 [28]: 7.4 µM
GI50 [29]: 8.4 µM
GI50 [30]: 7 µM
GI50 [31]: 12.4 µM
GI50 [32]: 9.9 µM
GI50 [33]: 3.2 µM
GI50 [34]: 9.2 µM
GI50 [35]: 15.2 µM
GI50 [36]: 10.9 µM
GI50 [37]: 6.9 µM
GI50 [38]: 16.1 µM
GI50 [39]: 20 µM
GI50 [40]: 8.7 µM
GI50 [41]: 17.8 µM
GI50 [42]: 3.1 µM
GI50 [43]: 6.1 µM
GI50 [44]: 7.9 µM
GI50 [45]: 5.8 µM
GI50 [46]: 8.7 µM
GI50 [47]: 2.2 µM
GI50 [48]: 27.4 µM
GI50 [49]: 16.9 µM
